≈ marks a conversion by molar mass, not a printed value. Calls of active or inactive are those of the source. No cut-off for these calls is given here.
What was measured:
HL-60 [1] = assay: Antiproliferative activity against human HL60 cells; format: functional, cell-based
How it was run: (§1)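 IC50 is the concentration giving 50% growth inhibition, reported as mean with SD. HL-60/vinc and LoVo/DX are drug-resistant (MDR) sublines of HL-60 and LoVo. BALB/3T3 is a normal murine embryonic fibroblast line.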

[2] = Antiproliferative activity against human HL60/Vinc cells; format: functional, cell-based; how it was run: as §1
LoVo [3] = assay: Antiproliferative activity against human LoVo cells; format: functional, cell-based; how it was run: as §1
[4] = Antiproliferative activity against human LoVo/DX cells; format: functional, cell-based; how it was run: as §1
BALB/3T3 [5] = assay: Antiproliferative activity mouse BALB/3T3 cells; format: cell-based; how it was run: as §1
HL-60 [6] = assay: Selectivity index, ratio of IC50 for mouse BALB/3T3 cells to IC50 for human HL60 cells; format: functional
How it was run: (§2)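 Selectivity index is the IC50 in normal murine embryonic fibroblasts (BALB/3T3) divided by the IC50 in the respective cancer line (HL-60, HL-60/vinc, LoVo or LoVo/DX). Each IC50 is the concentration giving 50% growth inhibition. SI >1.0 is taken as favourable.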

[7] = Selectivity index, ratio of IC50 for mouse BALB/3T3 cells to IC50 for human HL60/Vinc cells; format: functional; how it was run: as §2
HL-60 [8] = assay: Resistance index, ratio of IC50 for human HL60/Vinc cells to IC50 for human HL60 cells; format: functional
How it was run: (§3)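 Index of resistance is the IC50 in the resistant subline (HL-60/vinc or LoVo/DX) divided by the IC50 in its parental line (HL-60 or LoVo). Each IC50 is the concentration giving 50% growth inhibition. Bands are 0–2 sensitive, 2–10 moderate, above 10 strongly resistant.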

LoVo [9] = assay: Selectivity index, ratio of IC50 for mouse BALB/3T3 cells to IC50 for human LoVo cells; format: functional; how it was run: as §2
[10] = Selectivity index, ratio of IC50 for mouse BALB/3T3 cells to IC50 for human LoVo/DX cells; format: functional; how it was run: as §2
LoVo [11] = assay: Resistance index, ratio of IC50 for human LoVo/DX cells to IC50 for human LoVo cells; format: functional; how it was run: as §3
Staphylococcus aureus [12] = assay: Antibacterial activity against Staphylococcus aureus NCTC 4163; format: functional
Staphylococcus aureus [13] = assay: Antibacterial activity against Staphylococcus aureus ATCC 25923; format: functional
Staphylococcus aureus [14] = assay: Antibacterial activity against Staphylococcus aureus ATCC 6538; format: functional
Staphylococcus aureus [15] = assay: Antibacterial activity against Staphylococcus aureus ATCC 29213; format: functional
[16] = test system: Staphylococcus epidermidis; assay: Antibacterial activity against Staphylococcus epidermidis ATCC 12228; format: functional
How it was run: (§4)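 In vitro antibacterial test on Staphylococcus strains, including MRSE clinical isolates. Read-outs were growth inhibition zone (mm) and MIC (µg/ml). Ciprofloxacin was the reference antibiotic.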

[17] = test system: Staphylococcus epidermidis; assay: Antibacterial activity against Staphylococcus epidermidis ATCC 35984; format: functional; how it was run: as §4
[18] = test system: Staphylococcus epidermidis; assay: Antibacterial activity against methicillin-resistant Staphylococcus epidermidis 459/11; format: functional; how it was run: as §4
[19] = test system: Staphylococcus epidermidis; assay: Antibacterial activity against methicillin-resistant Staphylococcus epidermidis 460/11; format: functional; how it was run: as §4
[20] = test system: Staphylococcus epidermidis; assay: Antibacterial activity against methicillin-resistant Staphylococcus epidermidis 461/11; format: functional; how it was run: as §4
[21] = test system: Staphylococcus epidermidis; assay: Antibacterial activity against methicillin-resistant Staphylococcus epidermidis 466/11; format: functional; how it was run: as §4
[22] = test system: Staphylococcus epidermidis; assay: Antibacterial activity against methicillin-resistant Staphylococcus epidermidis 467/11; format: functional; how it was run: as §4
[23] = test system: Staphylococcus epidermidis; assay: Antibacterial activity against methicillin-resistant Staphylococcus epidermidis 468/11; format: functional; how it was run: as §4
[24] = test system: Staphylococcus epidermidis; assay: Antibacterial activity against methicillin-resistant Staphylococcus epidermidis 469/11; format: functional; how it was run: as §4
[25] = test system: Staphylococcus epidermidis; assay: Antibacterial activity against methicillin-resistant Staphylococcus epidermidis 470/11; format: functional; how it was run: as §4
[26] = test system: Staphylococcus epidermidis; assay: Antibacterial activity against methicillin-resistant Staphylococcus epidermidis 488/11; format: functional; how it was run: as §4
[27] = test system: Staphylococcus epidermidis; assay: Antibacterial activity against methicillin-resistant Staphylococcus epidermidis 489/11; format: functional; how it was run: as §4
Homo sapiens = species: Homo sapiens; assay: Antiproliferative activity against human HL60/Vinc cells up to 100 ug/ml; format: functional, cell-based
BALB/3T3 [28] = assay: Antiproliferative activity mouse BALB/3T3 cells up to 100 ug/ml; format: cell-based

| SMILES | IC50 (HL-60 [1]) [µM] | IC50 (LoVo [3]) [µM] | IC50 [4] [µM] | Ratio IC50 (LoVo [11]) | MIC (Staphylococcus aureus [12]) [µg/mL] | MIC (Staphylococcus aureus [13]) [µg/mL] | MIC (Staphylococcus aureus [14]) [µg/mL] | MIC (Staphylococcus aureus [15]) [µg/mL] | MIC [16] [µg/mL] | MIC [17] [µg/mL] | MIC [18] [µg/mL] | MIC [19] [µg/mL] | MIC [20] [µg/mL] | MIC [21] [µg/mL] | MIC [22] [µg/mL] | MIC [23] [µg/mL] | MIC [24] [µg/mL] | MIC [25] [µg/mL] | MIC [26] [µg/mL] | MIC [27] [µg/mL] | further results |
| --- | --- | --- | --- | --- | --- | --- | --- | --- | --- | --- | --- | --- | --- | --- | --- | --- | --- | --- | --- | --- | --- |
| CC[C@@H](C(=O)[C@@H](C)[C@@H](O)[C@H](C)[C@@H]1O[C@@H]([C@@H](CC)C(=O)O)CC[C@@H]1C)[C@H]1O[C@]2(C=C[C@@H](O)[C@]3(CC[C@@](C)([C@H]4CC[C@](O)(CC)[C@H](C)O4)O3)O2)[C@H](C)C[C@@H]1C [SALINOMYCIN] | 1.2 | 1.5 | 1 | 0.65 | 2 (≈ 2.66 µM) | 2 (≈ 2.66 µM) | 2 (≈ 2.66 µM) | 4 (≈ 5.33 µM) | 2 (≈ 2.66 µM) | 2 (≈ 2.66 µM) | 16 (≈ 21.3 µM) | 16 (≈ 21.3 µM) | 16 (≈ 21.3 µM) | 8 (≈ 10.7 µM) | 16 (≈ 21.3 µM) | 8 (≈ 10.7 µM) | 16 (≈ 21.3 µM) | 16 (≈ 21.3 µM) | 16 (≈ 21.3 µM) | 16 (≈ 21.3 µM) | IC50 [2]: 4.7 µM; IC50 (BALB/3T3 [5]): 25.8 µM; Ratio IC50 (HL-60 [6]): 22.07; Ratio IC50 [7]: 5.45; Ratio IC50 (HL-60 [8]): 4.05; Ratio IC50 (LoVo [9]): 16.88; Ratio IC50 [10]: 26.08 |
| CC[C@@H](C(=O)[C@@H](C)[C@@H](O)[C@H](C)[C@@H]1O[C@@H]([C@@H](CC)C(=O)NCCS)CC[C@@H]1C)[C@H]1O[C@]2(C=C[C@@H](O)[C@]3(CC[C@@](C)([C@H]4CC[C@](O)(CC)[C@H](C)O4)O3)O2)[C@H](C)C[C@@H]1C | 3.1 | 26.5 | 28.5 | 1.07 | 16 (≈ 19.7 µM) | 16 (≈ 19.7 µM) | 16 (≈ 19.7 µM) | 32 (≈ 39.5 µM) | 32 (≈ 39.5 µM) | 32 (≈ 39.5 µM) | 32 (≈ 39.5 µM) | 32 (≈ 39.5 µM) | 32 (≈ 39.5 µM) | 32 (≈ 39.5 µM) | 32 (≈ 39.5 µM) | 64 (≈ 79 µM) | 64 (≈ 79 µM) | 64 (≈ 79 µM) | 32 (≈ 39.5 µM) | 32 (≈ 39.5 µM) | IC50 [2]: 34 µM; IC50 (BALB/3T3 [5]): 17.1 µM; Ratio IC50 (HL-60 [6]): 5.53; Ratio IC50 [7]: 0.5; Ratio IC50 (HL-60 [8]): 10.99; Ratio IC50 (LoVo [9]): 0.65; Ratio IC50 [10]: 0.6 |
| CC[C@@H](C(=O)[C@@H](C)[C@@H](O)[C@H](C)[C@@H]1O[C@@H]([C@@H](CC)C(=O)Nc2ccc(-c3ccc(NC(=O)[C@H](CC)[C@H]4CC[C@H](C)[C@H]([C@@H](C)[C@H](O)[C@H](C)C(=O)[C@H](CC)[C@H]5O[C@]6(C=C[C@@H](O)[C@]7(CC[C@@](C)([C@H]8CC[C@](O)(CC)[C@H](C)O8)O7)O6)[C@H](C)C[C@@H]5C)O4)cc3)cc2)CC[C@@H]1C)[C@H]1O[C@]2(C=C[C@@H](O)[C@]3(CC[C@@](C)([C@H]4CC[C@](O)(CC)[C@H](C)O4)O3)O2)[C@H](C)C[C@@H]1C | 4.4 | 8.4 | 3.1 | 0.38 | 16 (≈ 9.7 µM) | 32 (≈ 19.4 µM) | 32 (≈ 19.4 µM) | 32 (≈ 19.4 µM) | 32 (≈ 19.4 µM) | 32 (≈ 19.4 µM) | 32 (≈ 19.4 µM) | 64 (≈ 38.8 µM) | 32 (≈ 19.4 µM) | 32 (≈ 19.4 µM) | 16 (≈ 9.7 µM) | 32 (≈ 19.4 µM) | 64 (≈ 38.8 µM) | 64 (≈ 38.8 µM) | 32 (≈ 19.4 µM) | 32 (≈ 19.4 µM) | inhibition (Homo sapiens): inactive; Activity (BALB/3T3 [28]): Non-toxic |
| CC[C@@H](C(=O)[C@@H](C)[C@@H](O)[C@H](C)[C@@H]1O[C@@H]([C@@H](CC)C(=O)NCCOCCO)CC[C@@H]1C)[C@H]1O[C@]2(C=C[C@@H](O)[C@]3(CC[C@@](C)([C@H]4CC[C@](O)(CC)[C@H](C)O4)O3)O2)[C@H](C)C[C@@H]1C | 17.8 | 36.7 | 14.3 | 0.39 | 32 (≈ 38.2 µM) | 32 (≈ 38.2 µM) | 32 (≈ 38.2 µM) | 64 (≈ 76.4 µM) | 64 (≈ 76.4 µM) | 64 (≈ 76.4 µM) | 32 (≈ 38.2 µM) | 64 (≈ 76.4 µM) | 64 (≈ 76.4 µM) | 64 (≈ 76.4 µM) | 32 (≈ 38.2 µM) | 64 (≈ 76.4 µM) | 64 (≈ 76.4 µM) | 64 (≈ 76.4 µM) | 64 (≈ 76.4 µM) | 64 (≈ 76.4 µM) | IC50 [2]: 30.9 µM; IC50 (BALB/3T3 [5]): 39.4 µM; Ratio IC50 (HL-60 [6]): 2.22; Ratio IC50 [7]: 1.28; Ratio IC50 (HL-60 [8]): 1.74; Ratio IC50 (LoVo [9]): 1.08; Ratio IC50 [10]: 2.76 |

From ChEMBL document CHEMBL3232897, “Synthesis, antiproliferative and antibacterial activity of new amides of salinomycin” (Bioorg Med Chem Lett, 2014)
